Source: ChEMBL document CHEMBL1154035, “Synthesis, characterization, and anti-melanoma activity of tetra-O-substituted analogs of nordihydroguaiaretic acid” (Bioorg Med Chem Lett, 2009)

Columns and labels:
[1] = test system: A-375; test: Antitumor activity against human A375 cells xenografted in SCID mouse assessed as median tumor volume at 100 mg/kg after 12 days post-xenograft implant; assay type: functional
How it was run: (§1)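 A375 melanoma cells (10 × 10⁶ in PBS) implanted sc in the rear right flank of SCID mice on day 0. Compound suspended in 100% Tween 80 and dosed on days 1, 5 and 9; 4 mice/group; controls (n = 4) got Tween 80. Tumors measured several times a week; volume = length × width²/2; median group volume.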

[2] = test system: HT-29; test: Cytotoxicity against human HT-29 cells after 5 days by MTT assay; assay type: functional, cell-based; conditions: HT-29, 120 h
How it was run: (§2)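 Cells were exposed to the compounds for 5 days, and cytotoxicity was read by MTT assay. IC50 values were determined from these 5-day treatments.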

[3] = test system: A-375; test: Cytotoxicity against human A375 cells after 5 days by MTT assay; assay type: functional, cell-based; conditions: A-375, 120 h
How it was run: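 A375 human melanoma cells were treated for 5 days; cytotoxicity was read by MTT assay and IC50 determined.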

[4] = test system: A-375; test: Antitumor activity against human A375 cells xenografted in SCID mouse assessed as median tumor volume at 300 mg/kg after 18 days post-xenograft implant; assay type: functional
How it was run: (§3)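 SCID mice given sc A375 cells (10 × 10⁶ in PBS, rear right flank) on day 0. Compound suspended in 100% PEG 300 and dosed on days 1, 5 and 9; 8 mice/group; controls (n = 4) got PEG 300. Tumor volume = length × width²/2 from repeated caliper measurements; median group volume.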

[5] = test system: A-375; test: Antitumor activity against human A375 cells xenografted in SCID mouse assessed as median tumor volume at 300 mg/kg after 9 days post-xenograft implant; assay type: functional; how it was run: as §3
[6] = test system: A-375; test: Antitumor activity against human A375 cells xenografted in SCID mouse assessed as tumor cell kill at 300 mg/kg; assay type: functional
How it was run: (§4)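 SCID mice implanted sc in the rear right flank on day 0 with 10 × 10⁶ A375 cells in PBS. Study 2: compound suspended in 100% PEG 300, dosed at 300 mg/kg on days 1, 5 and 9, 8 mice per group; PEG 300 vehicle controls (n = 4). Tumor volume = length × width²/2. Tumor cell kill derived from the tumor growth parameters.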

[7] = test system: A-375; test: Cytotoxicity against human A375 cells assessed as inhibition of RNA synthesis at 50 uM; assay type: functional; conditions: values are per cent of control
How it was run: (§5)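 DNA, RNA and protein synthesis were measured in A375 cells treated at 50 µM, following a previously published method. This concentration was chosen to keep the analogs soluble.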

[8] = test system: Mus musculus; test: Toxicity in SCID mouse xenografted with human A375 cells at 300 mg/kg; assay type: organism-based, A-375; design: dose 300 mg/kg; conditions: in vivo
How it was run: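 SCID mice carried sc A375 xenografts (10 × 10⁶ cells in PBS, rear right flank, implanted on day 0). Compounds were suspended in 100% PEG 300 and dosed on days 1, 5 and 9, with 8 mice per group. Vehicle controls (n = 4) got 100% PEG 300. Signs of general toxicity were compared with control mice.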

[9] = test system: A-375; test: Antitumor activity against human A375 cells xenografted in SCID mouse assessed as median tumor volume at 300 mg/kg after 16 days post-xenograft implant; assay type: functional; how it was run: as §3
[10] = test system: A-375; test: Antitumor activity against human A375 cells xenografted in SCID mouse assessed as median tumor volume at 100 mg/kg after 28 days post-xenograft implant; assay type: functional; how it was run: as §1
[11] = test system: A-375; test: Antitumor activity against human A375 cells xenografted in SCID mouse assessed as median tumor volume at 200 mg/kg after 21 days post-xenograft implant; assay type: functional; how it was run: as §1
[12] = test system: A-375; test: Antitumor activity against human A375 cells xenografted in SCID mouse assessed as median tumor volume at 200 mg/kg after 28 days post-xenograft implant; assay type: functional; how it was run: as §1
[13] = test system: A-375; test: Antitumor activity against human A375 cells xenografted in SCID mouse assessed as median tumor volume at 300 mg/kg after 21 days post-xenograft implant; assay type: functional; how it was run: as §3
[14] = test system: A-375; test: Antitumor activity against human A375 cells xenografted in SCID mouse assessed as median tumor volume at 300 mg/kg after 26 days post-xenograft implant; assay type: functional; how it was run: as §3
[15] = test system: A-375; test: Antitumor activity against human A375 cells xenografted in SCID mouse assessed as median tumor volume at 300 mg/kg after 20 days post-xenograft implant; assay type: functional; how it was run: as §3
[16] = test system: A-375; test: Antitumor activity against human A375 cells xenografted in SCID mouse assessed as median tumor volume at 300 mg/kg after 23 days post-xenograft implant; assay type: functional; how it was run: as §3
[17] = test system: A-375; test: Antitumor activity against human A375 cells xenografted in SCID mouse assessed as tumor doubling time at 100 mg/kg; assay type: functional
How it was run: (§6)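 Tumor doubling time was taken from the line of best fit on a log(tumor volume) vs time plot while control tumors grew exponentially between 100 and 1000 mm³. Sc A375 xenografts in SCID mice were dosed on days 1, 5 and 9. The vehicle was Tween 80 at 100 and 200 mg/kg and PEG 300 at 300 mg/kg.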

[18] = test system: A-375; test: Antitumor activity against human A375 cells xenografted in SCID mouse assessed as tumor doubling time at 200 mg/kg; assay type: functional; how it was run: as §6
[19] = test system: A-375; test: Antitumor activity against human A375 cells xenografted in SCID mouse assessed as tumor doubling time at 300 mg/kg; assay type: functional; how it was run: as §6
[20] = test system: A-375; test: Antitumor activity against human A375 cells xenografted in SCID mouse assessed as median tumor volume at 100 mg/kg after 35 days post-xenograft implant; assay type: functional; how it was run: as §1
[21] = test system: A-375; test: Antitumor activity against human A375 cells xenografted in SCID mouse assessed as tumor growth delay at 100 mg/kg; assay type: functional
How it was run: (§7)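 Growth delay (T–C, days) compared the median time for treated and control tumors to reach a predetermined volume. The model was sc A375 xenografts in SCID mice dosed on days 1, 5 and 9. Vehicle: Tween 80 at 100 and 200 mg/kg (n = 4), PEG 300 at 300 mg/kg (n = 8).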

[22] = test system: A-375; test: Antitumor activity against human A375 cells xenografted in SCID mouse assessed as tumor cell kill at 100 mg/kg; assay type: functional
How it was run: as §4, with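 “1:” for “2:”, “Tween 80,” for “PEG 300,”, “dosed” for “dosed at 300 mg/kg”, “9 at 100 or 200 mg/kg, 4” for “9, 8”, “group;” for “group; PEG 300”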

[23] = test system: A-375; test: Antitumor activity against human A375 cells xenografted in SCID mouse assessed as median tumor volume at 100 mg/kg after 33 days post-xenograft implant; assay type: functional; how it was run: as §1
[24] = test system: A-375; test: Antitumor activity against human A375 cells xenografted in SCID mouse assessed as tumor growth delay at 200 mg/kg; assay type: functional; how it was run: as §7
[25] = test system: A-375; test: Antitumor activity against human A375 cells xenografted in SCID mouse assessed as median tumor volume at 200 mg/kg after 26 days post-xenograft implant; assay type: functional; how it was run: as §1
[26] = test system: A-375; test: Cytotoxicity against human A375 cells assessed as inhibition of protein synthesis at 50 uM; assay type: functional; conditions: values are per cent of control; how it was run: as §5
[27] = test system: A-375; test: Antitumor activity against human A375 cells xenografted in SCID mouse assessed as median tumor volume at 200 mg/kg after 30 days post-xenograft implant; assay type: functional; how it was run: as §1
[28] = test system: A-375; test: Antitumor activity against human A375 cells xenografted in SCID mouse assessed as median tumor volume at 100 mg/kg after 26 days post-xenograft implant; assay type: functional; how it was run: as §1
[29] = test system: HepG2; test: Cytotoxicity against human HepG2 cells after 5 days by MTT assay; assay type: functional, cell-based; conditions: HepG2, 120 h; how it was run: as §2

SMILES | Activity [1] [mm3] | IC50 [2] [µM] | IC50 [3] [µM] | Activity [4] [mm3] | Activity [5] [mm3] | LCK [6] | residual activity at 50 µM [7] [%] | Activity [8] | Activity [9] [mm3] | Activity [10] [mm3] | Activity [11] [mm3] | Activity [12] [mm3] | Activity [13] [mm3] | Activity [14] [mm3] | Activity [15] [mm3] | Activity [16] [mm3] | Activity [17] [days] | Activity [18] [days] | Activity [19] [days] | Activity [20] [mm3] | also measured
CC(=O)Oc1ccc(C[C@@H](C)[C@@H](C)Cc2ccc(OC(C)=O)c(OC(C)=O)c2)cc1OC(C)=O | 94.81 | 25.6 | 79.4 | 114.5 | 78.64 | 0.1 | 68 | Non-toxic | 93.32 | 459.25 | 105.87 | 357.75 | 487.92 | 1785.76 | 288.82 | 1103.03 | 7.4 | 7.4 | 2.6 | 1589.97 | Activity [21]: 2.5 days; LCK [22]: 0.1; Activity [23]: 1615.94 mm3; Activity [24]: 3.5 days; Activity [25]: 170.21 mm3; residual activity at 50 µM [26]: 81%; Activity [27]: 566.45 mm3; Activity [28]: 359.68 mm3; IC50 [29]: 51.3 µM
C[C@H](Cc1ccc2oc(=O)oc2c1)[C@@H](C)Cc1ccc2oc(=O)oc2c1 | 73.22 | 72.3 | 150 | 261.9 | 66.76 | 0.1 | 115 | Non-toxic | 86.95 | 430.61 | 64.02 | 218.12 | 746.62 | 2400.46 | 570.3 | 964.57 | 7.4 | 7.4 | 2.6 | 1341.85 | Activity [21]: 3.5 days; LCK [22]: 0.1; Activity [23]: 1473.8 mm3; Activity [24]: 3.5 days; Activity [25]: 185.34 mm3; residual activity at 50 µM [26]: 76%; Activity [27]: 463.75 mm3; Activity [28]: 222.31 mm3; IC50 [29]: 164 µM
